Laboratory results: ChEMBL document CHEMBL1132195, “cycloSal-Pronucleotides of 2',3'-dideoxyadenosine and 2', 3'-dideoxy-2',3'-didehydroadenosine: synthesis and antiviral evaluation of a highly efficient nucleotide delivery system” (J Med Chem, 1999)

Legend:
[1] = Selectivity index by CC50 of CEM cells/EC50 of CEM cells against HIV-1; assay type: functional, CCRF-CEM
[2] = test system: C3H/3T3; experiment: Minimal cytotoxic concentration required to cause morphological alteration of C3H/3T3 fibroblast culture cells; assay type: functional; conditions: Mus musculus
How it was run: (§1)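 C3H/3T3 mouse embryo fibroblasts seeded at 20 000 cells/mL, incubated 24 h, infected with 80 focus-forming units of MSV for 120 min, then given fresh medium with compound dilutions. Transformation scored microscopically after 6 days; EC50 is the concentration giving 50% inhibition of transformation. MCC is the lowest concentration causing microscopically visible morphological alteration of the fibroblast cultures.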

[3] = test system: Human immunodeficiency virus 2; experiment: In vitro inhibition of HIV-2 replication in human T-lymphocytic cells (CEM).; assay type: functional, organism-based
How it was run: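 CEM cells at 4×10^5 cells/mL infected with HIV-1 or HIV-2 (strain ROD, stocks grown in MT-4 cells) at ~100 CCID50 per mL. Infected cells mixed 1:1 with compound dilutions. Giant cell formation recorded microscopically after 4-5 days; EC50 is the 50% effective concentration.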

[4] = test system: Human immunodeficiency virus 1; experiment: In vitro inhibition of HIV-1 replication in human T-lymphocytic cells (CEM).; assay type: functional, organism-based
How it was run: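 CEM cells at 4×10^5 cells/mL infected with HIV-1 or HIV-2 (strain ROD, stocks grown in MT-4 cells) at ~100 CCID50 per mL. Infected cells mixed 1:1 with compound dilutions.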

[5] = Hydrolysis half life in glycine/HCl buffer at the specified pH of 3.0; assay type: ADME; conditions: pH 3
How it was run: (§2)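 Compound diluted from DMSO stock to 0.71 mM final in 24.8 mM buffer at 37 °C, with AZT as internal standard. Buffers: phosphate (Sörensen) pH 7.3; glycine/HCl pH 3.0 or 1.5. Aliquots stopped by freezing and analysed by RP-HPLC at 260 nm. Rate constant taken from the log degradation slope, half-life calculated from it; mean of duplicates.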

[6] = Partition coefficient (logP); assay type: physicochemical; conditions: octanol/water
How it was run: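 Compound dissolved in 1-octanol, shaken with an equal volume of water for 10 min and phases separated by centrifugation. Each phase analysed by RP-HPLC with UV detection at 260 nm. P calculated from the peak areas of the aqueous and organic phases.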

[7] = test system: C3H/3T3; experiment: (§3) Effect of compound against Moloney murine sarcoma virus (MSV)-induced transformation of C3H/3T3 embryo murine fibroblasts; assay type: functional, cell-based; conditions: Mus musculus; how it was run: as §1
[8] = Hydrolysis half life in phosphate buffer at the specified pH of 7.3; assay type: ADME; conditions: pH 7.3; how it was run: as §2
[9] = test system: CCRF-CEM; experiment: In vitro cytotoxic concentration in CEM cells.; assay type: functional, Homo sapiens
[10] = Hydrolysis half life in glycine/HCl buffer at the specified pH of 1.5; assay type: ADME; conditions: pH 1.5; how it was run: as §2
[11] = test system: C3H/3T3; experiment: as §3; assay type: functional, cell-based, Mus musculus; how it was run: as §1
[12] = Selectivity by CC50 of CEM cells/EC50 of CEM cells against HIV-1; assay type: functional, CCRF-CEM
[13] = test system: C3H/3T3; experiment: Minimal cytotoxic concentration in C3H/3T3 cells.; assay type: functional; conditions: Mus musculus; how it was run: as §1

Compound | SI [1] | MCC [2] [µM] | EC50 ([3]; Human immunodeficiency virus 2) [µM] | EC50 ([4]; Human immunodeficiency virus 1) [µM] | half-life [5] [min] | logP [6] | EC50 [7] [µM] | half-life [8] [h] | CC50 ([9]; Homo sapiens, CCRF-CEM) [µM] | half-life [10] [min] | EC50 [3] [µM] | EC50 [4] [µM] | EC50 ([11]; c3h/3t3) [µM] | CC50 [9] [µM] | logP ([6]; read-out: logP) | EC50 ([11]; Mus musculus, C3H/3T3) [µM] | SI [12] | MCC [13] [µM]
Nc1ncnc2c1ncn2C1CCC(COP2(=O)OCc3ccccc3O2)O1 (centres undefined) | 3096 | > 50 | 0.13 | 0.03 | 774 | 0.59 | 2.86 | 17 | 93 | 36 |  |  |  |  |  |  |  | 
COc1ccc2c(c1)COP(=O)(OC[C@@H]1C=C[C@H](n3cnc4c(N)ncnc43)O1)O2 (stereo in doubt; 10b (f)) | 932 |  |  |  |  | 0.48 |  |  |  |  | 0.05 | 0.043 | 2.83 | 40 |  |  |  | 
Nc1ncnc2c1ncn2[C@H]1C=C[C@@H](COP2(=O)OCc3ccccc3O2)O1 (some centres undefined) | 1329 | > 50 | 0.35 | 0.065 | 8.4 |  |  | 10.3 | 86 | 0.6 |  |  |  |  | 0.36 | 0.3 |  | 
Cc1cc(C)c2c(c1)COP(=O)(OCC1CCC(n3cnc4c(N)ncnc43)O1)O2 (centres undefined) | 383 | > 50 | 0.025 | 0.025 | 618 |  |  | 58.2 | 10 | 43.8 |  |  |  |  | 1.35 | 1.14 |  | 
Cc1cccc2c1OP(=O)(OC[C@@H]1C=C[C@H](n3cnc4c(N)ncnc43)O1)OC2 (some centres undefined) | 746 | > 50 | 0.19 | 0.065 | 9 |  |  | 32.3 | 49 | 0.588 |  |  |  |  | 0.63 | 1.24 |  | 
Cc1cn([C@H]2C[C@H](N=[N+]=[N-])[C@@H](CO)O2)c(=O)[nH]c1=O [ZIDOVUDINE] |  |  | 0.006 |  |  |  |  |  | > 100 |  |  |  |  |  | 0.025 | > 100 |  | 
OC[C@@H]1C=C[C@H](n2cnc3ncnc(O)c32)O1 | 20 | > 50 | > 50 | 4.3 | < 0.6 |  |  |  | 87 | < 0.6 |  |  |  |  | -0.89 | > 50 |  | 
Nc1ncnc2c1ncn2[C@H]1C=C[C@@H](CO)O1 | 3 | > 50 | 50 | 30 | 0.6 |  |  |  | 96 | < 0.6 |  |  |  |  | -0.49 | 35 |  | 
COc1ccc2c(c1)COP(=O)(OC[C@@H]1C=C[C@H](n3cnc4c(N)ncnc43)O1)O2 (stereo in doubt; 10b (s)) | 125 | > 50 |  |  |  |  |  |  | 62 |  | 0.33 | 0.5 | 12.8 |  | 0.41 |  |  | 
Cc1cn([C@H]2C=C[C@@H](CO)O2)c(=O)[nH]c1=O [STAVUDINE] |  |  | 0.26 | 0.18 |  |  |  |  | 56 |  |  |  |  |  |  | 15 | 311 | 
Cc1cccc2c1OP(=O)(OCC1CCC(n3cnc4c(N)ncnc43)O1)OC2 (centres undefined) | 585 | > 50 | 0.03 | 0.047 | 834 |  | 1.18 | 44.3 | 28 | 31.8 |  |  |  |  | 0.88 |  |  | 
Cc1cccc2c1OP(=O)(OCC1CCC(n3cnc4c(O)ncnc43)O1)OC2 (centres undefined) | 53 | > 50 | 0.7 | 1.1 | 180 |  |  | 44.5 | 58 | 12 |  |  |  |  | 0.14 | > 50 |  | 
Nc1ncnc2c1ncn2[C@H]1CC[C@@H](CO)O1 |  |  | 4.5 | 4.3 |  |  |  |  | > 250 |  |  |  |  |  | -0.28 | 40 | >57 | > 50
COc1ccc2c(c1)COP(=O)(OCC1CCC(n3cnc4c(N)ncnc43)O1)O2 (centres undefined) | 1851 | > 50 | 0.16 | 0.047 | 732 |  | 3.9 | 23.4 | 87 | 48 |  |  |  |  | 0.64 |  |  | 
Cc1cc(C)c2c(c1)COP(=O)(OC[C@@H]1C=C[C@H](n3cnc4c(N)ncnc43)O1)O2 (some centres undefined) | 494 | > 50 | 0.055 | 0.05 | 8.4 |  |  | 44.7 | 25 | 0.6 |  |  |  |  | 0.95 | 1.14 |  | 
OCC1CCC(n2cnc3ncnc(O)c32)O1 (centres undefined) | 44 | > 50 | 4 | 3.5 | 12 |  |  |  | 156 | 1.8 |  |  |  |  | -1.25 | > 50 |  | 
COc1ccc2c(c1)COP(=O)(OC[C@@H]1C=C[C@H](n3cnc4c(N)ncnc43)O1)O2 (stereo in doubt; 10b) | 962 |  |  |  | 8.4 |  |  | 14.5 |  | 0.66 | 0.065 | 0.08 | 1.21 | 77 |  |  |  | 
